Results: article PMC8419023 (Structure (London, England : 1993), 2021)
Each block holds one molecule with its values, some of them ahead of it.

Columns and labels:
[1] = molecular target: CDK2-cyclin A (Homo sapiens, UniProt P20248+P24941); assay: GST pull down, CDK2-cyclin A; format: binding; settings: 25 mM HEPES pH 7.5, 150 mM NaCl, 1 mM DTT, 0.01% NP-40; 1 h, 4°C; SDS-PAGE; three experiments; Figure 1B
Outline: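 Bacterially expressed proteins: CDK2 (1–298) as a GST fusion, cyclin A (1–432 or 173–432) as a 6XHis fusion. […] Incubated 1 h at 4 °C with mild agitation, washed three times in binding buffer, and bound material analysed by SDS-PAGE; repeated 2–3 times.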

[2] = molecular target: CDK2-cyclin A (Surface 2, hydrophobic patch); assay: Fluorescence polarization displacement of FITC-p27^27−36 from CDK2-cyclin A; format: binding, human

B1: Skp2^Δ1−88: Skp2 lacking the first 88 residues (protein)
chain 1: RENFPGVSWDSLPDELLLGIFSCLCLPELLKVSGVCKRWYRLASDESLWQTLDLTGKNLHPDVTGRLLSQGVIAFRCPRSFMDQPLAEHFSPFRVQHMDLSNSVIEVSTLHGILSQCSKLQNLSLEGLRLSDPIVNTLAKNSNLVRLNLSGCSGFSEFALQTLLSSCSRLDELNLSWCFDFTEKHVQVAVAHVSETITQLNLSGYRKNLQKSDLSTLVRRCPNLVHLDLSDSVMLKNDCFQEFFQLNYLQHLSLSRCYDIIPETLLELGEIPTLKTLQVFGIVPDGTLQLLKEALPHLQINCSHFTTIARPTIGNKKNQEIWGIKCRLTLQKPSCL
chain 2: MPSIKLQSSDGEIFEVDVEIAKQSVTIKTMLEDLGMDPVPLPNVNAAILKKVIQWCTHHKDDPGSGGTDDIPVWDQEFLKVDQGTLFELILAANYLDIKGLLDVTCKTVANMIKGKTPEEIRKTFNIKNDFTEEEEAQVRKENQWCEEK
modifications: left off: GST, end not stated, kept | His6, end not stated, state not stated
- pull down / binding of CDK2-cyclin A^173−432 with or without Cks1 [1]: could not bind CDK2-cyclin A in the absence of Cks1

- IC50 ([2]; 25 nM FITC-p27^27−36, CDK2-cyclin A 6.25 μM, HEPES pH 7.5, 30 min, N=4, Figure 3E): not determinable
- displacement of FITC-p27^27−36 (in words) ([2]; CDK2-cyclin A 6.25 μM, N=4, Figure 3E): greatly compromised for this function
B2: F79A/I81A/R83A: full length Skp2 (Skp1-Skp2^1−424) with Motif 2 mutation F79A/I81A/R83A (protein)
chain 1: MHRKHLQEIPDLSSNVATSFTWGWDSSKTSELLSGMGVSALEKEEPDSENIPQELLSNLGHPESPPRKRLKSKGSDKDAVAVARPKLNRENFPGVSWDSLPDELLLGIFSCLCLPELLKVSGVCKRWYRLASDESLWQTLDLTGKNLHPDVTGRLLSQGVIAFRCPRSFMDQPLAEHFSPFRVQHMDLSNSVIEVSTLHGILSQCSKLQNLSLEGLRLSDPIVNTLAKNSNLVRLNLSGCSGFSEFALQTLLSSCSRLDELNLSWCFDFTEKHVQVAVAHVSETITQLNLSGYRKNLQKSDLSTLVRRCPNLVHLDLSDSVMLKNDCFQEFFQLNYLQHLSLSRCYDIIPETLLELGEIPTLKTLQVFGIVPDGTLQLLKEALPHLQINCSHFTTIARPTIGNKKNQEIWGIKCRLTLQKPSCL
chain 2: MPSIKLQSSDGEIFEVDVEIAKQSVTIKTMLEDLGMDPVPLPNVNAAILKKVIQWCTHHKDDPGSGGTDDIPVWDQEFLKVDQGTLFELILAANYLDIKGLLDVTCKTVANMIKGKTPEEIRKTFNIKNDFTEEEEAQVRKENQWCEEK
modifications: left off: GST, end not stated, cleaved | His6, end not stated, cleaved

- loss of displacement effectiveness versus wild-type ([2]; mutant versus wild-type Skp2^1−424, FITC-p27^27−36, Figure 4F): 3 fold
B3: 4A mutant of Skp2^1−424: full-length Skp2 with L32A/L33A/S39A/L41A (Motif 1 mutant) (protein)
chain 1: MHRKHLQEIPDLSSNVATSFTWGWDSSKTSEAASGMGVAAAEKEEPDSENIPQELLSNLGHPESPPRKRLKSKGSDKDFVIVRRPKLNRENFPGVSWDSLPDELLLGIFSCLCLPELLKVSGVCKRWYRLASDESLWQTLDLTGKNLHPDVTGRLLSQGVIAFRCPRSFMDQPLAEHFSPFRVQHMDLSNSVIEVSTLHGILSQCSKLQNLSLEGLRLSDPIVNTLAKNSNLVRLNLSGCSGFSEFALQTLLSSCSRLDELNLSWCFDFTEKHVQVAVAHVSETITQLNLSGYRKNLQKSDLSTLVRRCPNLVHLDLSDSVMLKNDCFQEFFQLNYLQHLSLSRCYDIIPETLLELGEIPTLKTLQVFGIVPDGTLQLLKEALPHLQINCSHFTTIARPTIGNKKNQEIWGIKCRLTLQKPSCL
chain 2: MPSIKLQSSDGEIFEVDVEIAKQSVTIKTMLEDLGMDPVPLPNVNAAILKKVIQWCTHHKDDPGSGGTDDIPVWDQEFLKVDQGTLFELILAANYLDIKGLLDVTCKTVANMIKGKTPEEIRKTFNIKNDFTEEEEAQVRKENQWCEEK
modifications: left off: GST, end not stated, cleaved | His6, end not stated, cleaved
